Tests used:
[1] = Tmax in Sprague-Dawley rat plasma at 5 mg/kg, po via gavage by HPLC/MS analysis; type: ADME, organism-based
Plasmodium falciparum [2] = experiment: Antimalarial activity against Plasmodium falciparum NF54 infected in human erythrocytes assessed as reduction in [3H]-hypoxanthine incorporation preincubated for 24 hrs followed by [3H]-hypoxanthine addition measured after 24 hrs by scintillation counting method; type: functional, cell-based
[3] = Terminal half life in Beagle dog at 5 mg/kg, po via gavage by HPLC/MS analysis; type: ADME, organism-based, Canis lupus familiaris; conditions: in vivo, read-out: beta t1/2 (converted)
Method in brief: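 Female CD-1 mice, male SD rats or beagle dogs given 5 mg/kg by iv injection or oral gavage. Formulation was PEG300/propylene glycol/water 55/25/20, pH 6. Blood samples analysed by HPLC–MS/MS; parameters include AUC0-inf extrapolated to infinity and terminal half-life.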

[4] = Terminal half life in Sprague-Dawley rat at 5 mg/kg, po via gavage by HPLC/MS analysis; type: ADME, organism-based; conditions: in vivo, read-out: beta t1/2 (converted)
Salmonella typhimurium [5] = experiment: Genotoxicity in Salmonella typhimurium TA1537 assessed as number of revertants per plate at 150 ug/plate in presence of rat liver S9 fraction by Ames test (reference value: 11 +/- 4); type: toxicity; conditions: salmonella enterica subsp. enterica serovar typhimurium
Plasmodium falciparum [6] = experiment: Antimalarial activity against intraerythrocytic stage of Plasmodium falciparum assessed as parasite reduction ratio at 100 times IC50 preincubated for 24 hrs followed by [3H]-hypoxanthine addition measured after 24 hrs by scintillation counting method; type: functional
Method in brief: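 In vitro P. falciparum parasite reduction ratio assay run at 10×, 30× and 100× IC50. Derived parameters: lag phase (time to maximal killing), PRR (parasites killed per life cycle) and PCT99.9% (time to clear 99.9% of the initial parasite population).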

[7] = Volume of distribution at steady state in Sprague-Dawley rat at 5 mg/kg, iv by HPLC/MS analysis; type: ADME, organism-based; conditions: in vivo, read-out: Vdss
Salmonella typhimurium [8] = experiment: Genotoxicity in Salmonella typhimurium TA1537 assessed as number of revertants per plate at 1.5 ug/plate in absence of rat liver S9 fraction by Ames test (reference value: 19 +/- 9); type: toxicity; conditions: salmonella enterica subsp. enterica serovar typhimurium
Plasmodium berghei [9] = experiment: Antimalarial activity against Plasmodium berghei infected in Swiss Webster mouse assessed as mouse survival rate at 100 mg/kg administered once daily via oral gavage for 4 consecutive days beginning 1 hr after infection measured on day 19 post infection relative to control; type: functional
Method in brief: (§1)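 Mice given an intraperitoneal injection of P. berghei-infected erythrocytes taken from a previously infected animal. Oral dosing once daily for 4 consecutive days, starting 1 h after infection. Vehicle: polyethylene glycol 300/propylene glycol/water (weight ratio 55/25/20). Percent survival recorded daily from day 4 to day 20. Chloroquine 30 mg/kg and vehicle-only groups served as controls.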

Plasmodium berghei [10] = experiment: Antimalarial activity against Plasmodium berghei infected in Swiss Webster mouse assessed as mouse survival rate at 0.3 mg/kg administered once daily via oral gavage for 4 consecutive days beginning 1 hr after infection measured on day 4 post infection relative to control; type: functional; method in brief: as §1
Plasmodium berghei [11] = experiment: Antimalarial activity against Plasmodium berghei infected in Swiss Webster mouse assessed as mouse survival rate at 1 mg/kg administered once daily via oral gavage for 4 consecutive days beginning 1 hr after infection measured on day 6 post infection relative to control; type: functional; method in brief: as §1
Plasmodium berghei [12] = experiment: Antimalarial activity against Plasmodium berghei infected in Swiss Webster mouse assessed as mouse survival rate at 1 mg/kg administered once daily via oral gavage for 4 consecutive days beginning 1 hr after infection measured on day 5 post infection relative to control; type: functional; method in brief: as §1

Cc1c(Oc2cnc(C(=O)N3CC(C)(O)C3)cn2)ccc2c1B(O)OC2
Tmax [1]: 3.5 h
IC50 (Plasmodium falciparum [2]): 36 nM
half-life [3]: 570 min
half-life [4]: 312 min
Activity (Salmonella typhimurium [5]): 12
log(ratio) (Plasmodium falciparum [6]): 4.9
Vd [7]: 0.831 L/kg
Activity (Salmonella typhimurium [8]): 15

Cc1c(Oc2cnc(C(=O)N3CC(O)(C(C)C)C3)cn2)ccc2c1B(O)OC2
survival at 100 mg/kg (Plasmodium berghei [9]): 80%

Cc1c(Oc2cnc(C(=O)NC(C)CO)cn2)ccc2c1B(O)OC2 (configuration not stated)
survival at 0.3 mg/kg (Plasmodium berghei [10]): 100%
survival at 1 mg/kg (Plasmodium berghei [11]): 20%
survival at 1 mg/kg (Plasmodium berghei [12]): 20%
